From PubChem BioAssay
NF-kB neuron act: activators of NF-kB expression in neurons, primary screen, cell-based, HTS; fold change at 12.5 µM; human neuronal cells, NF-kB reporter expression; active compounds read high; hit rate 1.6% among 190,000; AID 1239, 2008; in the data active means fold change above about 3.3
FLuc inh counter: firefly luciferase enzyme inhibitors, primary screen, artefact control for luciferase-based inhibitor screens, biochemical, luminescence, ATPLite; 10 min; inhibition, % at 10 µM; hit rate 1.5% among 200,000; AID 1006, 2008;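 active means inhibition above about 50% when tested at 10 µM, limit read from the data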
Target sequence (P08659 whole entry, looked up): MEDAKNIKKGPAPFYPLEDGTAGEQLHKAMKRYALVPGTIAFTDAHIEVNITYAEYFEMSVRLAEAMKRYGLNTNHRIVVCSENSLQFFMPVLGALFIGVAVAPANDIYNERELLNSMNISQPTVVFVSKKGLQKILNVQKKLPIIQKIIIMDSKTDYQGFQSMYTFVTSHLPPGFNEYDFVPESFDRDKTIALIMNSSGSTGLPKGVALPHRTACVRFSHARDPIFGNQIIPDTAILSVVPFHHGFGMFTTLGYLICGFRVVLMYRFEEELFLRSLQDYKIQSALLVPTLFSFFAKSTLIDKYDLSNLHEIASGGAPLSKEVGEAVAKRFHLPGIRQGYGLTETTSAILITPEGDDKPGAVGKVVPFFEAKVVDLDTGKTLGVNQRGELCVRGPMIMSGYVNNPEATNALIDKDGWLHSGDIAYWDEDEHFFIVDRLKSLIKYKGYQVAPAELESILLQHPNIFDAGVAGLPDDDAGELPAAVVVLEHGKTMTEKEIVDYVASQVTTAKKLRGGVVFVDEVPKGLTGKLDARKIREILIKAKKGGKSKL
TRAIL sens C8: viability loss with TRAIL in NB7+C8 cells, primary screen, TRAIL sensitizer project, cell-based, ATPlite luminescence | inhibition (viability loss, TRAIL sensitization), % at 10 µM | hit rate 1% among 360,000;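 active means compounds causing at least 50% loss of cell viability in the single-dose screen, relative to plate controls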
APP 5'UTR act: activators of APP 5'UTR luciferase reporter, primary screen, SH-SY5Y cells. activation, % at 2 µM. SH-SY5Y APP 5'UTR luciferase reporter, luminescence; zero percent = DMSO vehicle wells. hit rate 1% among 190,000. AID 1276, 2008;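 active means activation above a set limit, based on mean plus 3 SD of controls, cut at about 140% in these data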
PPC-1+TRAIL kill: compounds killing PPC-1 cancer cells with TRAIL present, primary screen, TRAIL potentiator project, ATPLite luminescence, uHTS; AID 1443, 2008; PPC-1 cells + TRAIL, ATPLite viability luminescence; cell killing (% activity), % at 4 µM or 5 µM; hit rate 0.41% among 220,000;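 active means cell killing above 50% in the first pass at 4 µM, then a duplicate retest at 5 µM averaging 50% or more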;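 further: plate controls were cells with TRAIL plus DMSO for no effect and medium-only wells lacking cells for full effect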
FLuc act counter: FLuc activators, initial screening, artefact control for FLuc-dependent activation tests, biochemical, ATPlite luminescence | 200,000 tested, under 10 active | Luciferin 4-monooxygenase (Photinus pyralis), P08659 | activation factor at 10 µM | AID 1027, 2008 | ATPlite luciferase biochemical, 10 min; 0 = ATP-free wells, 1 = DMSO control;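 active means luciferase activation factor, scaled between plate controls, of at least 2 with compound at 10 µM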
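Assay system – cell-free luciferase reagent · Medium – PBS-based ATP solution · Dosing – test compounds dosed from 2 mM stocks in 100% DMSO · Timing – 10 min, room temperature · Technique – light output (luminescence) · Measure – luminescence gain marking luciferase activators · Controls – No-ATP low control, compound-free enzyme-plus-ATP high control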
The depositor's hits bear a star; . = not tested or not shown. The list is not random: actives were taken first. Their share in the collection is about 2.2%.

SMILES | NF-kB neuron act | FLuc inh counter | TRAIL sens C8 | APP 5'UTR act | PPC-1+TRAIL kill | FLuc act counter
O=C(NCCc1ccccc1)C(=O)NCc1ccncc1 | 1.2 | 50* | -5 | -9 | 13 | 0.5
COC(=O)c1cc(CN2CCN(c3ccccc3)CC2)ccc1O | . | . | -9 | . | . | .
O=C(Nc1cccc(Cl)c1)c1cnn2cccnc12 | 3.7* | 21 | 9 | 87 | 3 | 0.8
CCOc1cc(CNC2CCCC2)ccc1OCc1ccccc1Cl | 1.1 | -5 | 31 | -26 | 20 | 1.1
COc1ccc(-n2nc(C(=O)NCC(=O)N3CCN(c4ccccn4)CC3)c3ccccc3c2=O)cc1OC | 1 | 39 | 13 | 1 | 29 | 0.6
O=C(Nc1ccccc1C(=O)N/N=C/c1ccc(F)cc1)c1ccccc1Br | 0.94 | 74* | 8 | 4 | 16 | 0.3
Cc1cn([C@H]2C[C@H](O)[C@@H](/C=C/C(=O)NCCc3cccs3)O2)c(=O)[nH]c1=O | . | . | -20 | . | . | .
O=C(O)COn1c(-c2ccccc2)nc2ccc(Cl)cc21 | 1.7 | 68* | 5 | 7 | 49 | 0.3
Cc1ccc(NC(=O)Cn2c(=O)cnc3ccccc32)cc1S(=O)(=O)N1CCOCC1 | . | . | -17 | . | . | .
Cc1cccc(C)c1OCC(=O)Nc1ncn[nH]1 | 1.1 | -5 | -2 | 0 | 12 | 1
CCC[C@H]1CN(c2ccc(OC)cc2)C(=O)[C@@H]1CC(=O)NC | . | . | 2 | . | . | .
O/N=C\c1cccn1-c1ccc(Br)cc1 | 0.98 | 2 | 2 | -16 | 11 | 1
CCN(CC)C(=O)[C@H]1C[C@H](CC(=O)NCCN2CCOCC2)C(=O)N2CCc3c([nH]c4cc(-c5ccco5)ccc34)[C@]12C | . | . | -7 | . | . | .
Cc1cccc(/C=C\c2nc3ccccc3c(=O)[nH]2)c1 | 1.2 | 73* | 58* | 158* | 38 | 0.3
Cc1nc(Nc2nc3ccccc3o2)nc2c1CCC2 | 3.7* | 66* | 38 | 125 | 25 | 0.3
CC(=O)Nc1ccc(S(=O)(=O)Nc2cc(S(=O)(=O)N3CCCCC3)ccc2O)cc1 | . | . | -29 | . | . | .
CCOc1ccc(NC(=O)C2CCCN2S(=O)(=O)c2ccc(OCC)cc2)cc1 (stereo unspecified) | . | . | 0 | . | . | .
Cc1noc(C)c1C(=O)Nc1cccnc1 | 1.2 | -6 | -10 | 47 | 7 | 1.1
CC(C)(C)OC(=O)NCc1ccc(NC(=O)c2nc[nH]c2C(=O)NCCCNC(=O)c2[nH]cnc2C(=O)Nc2ccc(CNC(=O)OC(C)(C)C)cc2)cc1 | . | . | 83* | . | . | .
Cc1nccn1CCC(=O)NC1CC(C)(C)Cc2c1cnn2-c1ccccc1 (stereo unspecified) | . | . | -10 | . | . | .
O=C(NCCCc1ccccc1)c1cccc(Br)c1 | . | . | 0 | . | . | .
C=C(C)c1nc(Oc2ccccc2)nc(Oc2ccccc2)n1 | . | . | 55* | . | . | .
O=C(N/N=C/c1ccccc1O)c1cccc(C(F)(F)F)c1 | 1.4 | -2 | 21 | -54 | 52* | 1
COc1cc(NS(=O)(=O)c2ccc(F)cc2)c(OC)cc1NC(=O)C1CC1 | 1.2 | -5 | . | 7 | 7 | 1.1
CCC(=O)NNC(=O)CCC(=O)Nc1cccc(Cl)c1C | 1.1 | -3 | -2 | 15 | -7 | 1
SMILES | NF-kB neuron act | FLuc inh counter | TRAIL sens C8 | APP 5'UTR act | PPC-1+TRAIL kill | FLuc act counter
COc1ccc(N2CCN(C(=S)NCCc3ccccc3)CC2)cc1 | . | . | -11 | -13 | . | .
CC(=O)Nc1cc2nn(-c3ccccc3)nc2cc1Cl | 5.3* | 56* | 43 | 53 | -1 | 0.4
Cc1cc(C(=O)Nc2ccc(Br)cc2)c2ccccc2n1 | . | . | -8 | . | . | .
Cc1c(C)c2ccc(OCC(=O)Nc3ccccc3C(N)=O)cc2oc1=O | . | . | 14 | . | . | .
C#CC(=O)CC1(CN(Cc2ccccc2)C(=O)OC(C)(C)C)CCCCC1 | . | . | 94* | . | . | .
CC(C)(C)n1ncc2c(=O)n(CC(=O)OCc3ccccc3)cnc21 | 0.3 | 92* | 4 | 68 | 46 | 0.1
COc1cc(NC(=O)Cc2c(C(=O)O)n(C)c3ccccc23)cc(OC)c1OC | 0.96 | -6 | -5 | 30 | 7 | 1.1
CCN1/C(=C/C=C/c2sc3ccccc3[n+]2CC)Sc2ccccc21 | . | . | 71* | . | . | .
Cc1ccc(N2CC(C(=O)N3CCOCC3)CC2=O)cc1Cl (stereo unspecified) | . | . | -6 | . | . | .
Nc1ccc(Nc2nc(-c3cc4ccccc4oc3=O)cs2)cc1 | 9* | 6 | -5 | 95 | . | 0.9
O=C(Nc1nc2c(F)cc(F)cc2s1)c1ccccn1 | 4.2* | 66* | 71* | 18 | 35 | 0.3
O=C(NCCc1cccs1)Nc1ccc2nc([C@@H]3O[C@H](CO)[C@@H](O)[C@H]3O)[nH]c2c1 | . | . | -7 | . | . | .
CCCn1c(C)cc(C(=O)Cn2nnc3ccccc3c2=O)c1C | 4.7* | 57* | 31 | 159* | 32 | 0.4
O=C(O)c1nn(CCOc2ccc(Cl)cc2Cl)c(=O)c2ccccc12 | . | . | 7 | . | . | .
CCC(C)NC(=O)c1cc2cc3ccc(OC)cc3nc2s1 (stereo unspecified) | 5* | 59* | 47 | 214* | 33 | 0.4
CCOc1ccc2nc3cc(N=Nc4ccc(N)nc4N)ccc3c(N)c2c1 | . | . | 79* | . | . | .
c1ccc(-c2ncc3c(ccc4ccccc43)n2)cc1 | 1.2 | 89* | 84* | 113 | 78* | 0.1
NS(=O)(=O)c1ccc(CCNC(=O)NC2(C(F)(F)F)Oc3ccccc3O2)cc1 | 3.9* | -7 | 18 | -25 | -24 | 1.1
COc1ccc(/C(N)=N/OC(=O)c2cccc([N+](=O)[O-])c2)cc1OC | 1.3 | -9 | -7 | . | 42 | 1.1
CCOc1ccc(NC(=O)COc2ccccc2)c([N+](=O)[O-])c1 | 4.1* | 59* | 31 | 78 | 22 | 0.4
Nc1c(-c2cccc(Cl)c2)cnn1-c1ccccc1 | . | . | 10 | . | . | .
C/C(=N\OC(=O)c1ccc(Cl)c(Cl)c1)c1sc(C)nc1C | 1.1 | 4 | -1 | 0 | 4 | 1
Cc1cc2c(=Cc3ccc(N(C)C)cc3)c3ccccc3n2[n+]1C | . | . | 31 | . | . | .
Cc1ccsc1/C=C1\CCC(C2CCCC2)C1=O (stereo unspecified) | 5.9* | 45 | 18 | 202* | 1 | 0.5
C/C(=N\NC(=O)CSc1nc(C)cc(C)n1)c1ccc2c(c1)OCCO2 | 1.5 | 0 | -5 | 4 | -1 | 1
Clc1ccc2nc(CSCc3ccccc3)cn2c1 | 1.2 | 20 | 10 | 139* | 22 | 0.8
Cc1ccc2c(c1)c1ccc3c(c1n2C)C(=O)C=CC3=O | . | . | 58* | . | 20 | .
O=c1[nH]c(/C=C/c2ccc(Br)cc2)nc2ccccc12 | . | . | 78* | . | . | .
